# Screening data as filed in PubChem.
# Sampled rows, rich in hits. Any-hit rate of the full collection: about 4.4%.
# EBI2 block = EBI2 (human) antagonism. AID 651636. EBI2 beta-arrestin recruitment, luminescence, 7a,25-OHC stimulated. P32249. actives 0.81% (n = 360,000). inhibition, % at 5 µM; in the data active = inhibition above about 38%;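 also: enzyme fragment complementation signal reports receptor beta-arrestin coupling in cells; 0% = agonist plus DMSO wells and 100% = wells without agonist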
# Target sequence (P32249 whole entry, looked up, the tested form may be a part): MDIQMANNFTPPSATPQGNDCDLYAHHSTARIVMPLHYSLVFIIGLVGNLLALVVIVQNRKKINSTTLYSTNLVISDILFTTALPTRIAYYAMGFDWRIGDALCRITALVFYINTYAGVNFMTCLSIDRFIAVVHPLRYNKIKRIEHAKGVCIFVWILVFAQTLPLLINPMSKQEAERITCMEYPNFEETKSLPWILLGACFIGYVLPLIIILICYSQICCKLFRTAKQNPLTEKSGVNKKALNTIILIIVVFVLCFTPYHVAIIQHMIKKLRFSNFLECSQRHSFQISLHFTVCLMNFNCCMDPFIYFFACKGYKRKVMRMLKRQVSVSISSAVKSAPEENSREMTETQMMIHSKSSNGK
# GRIN3A LBD mod = NR3A (human) ligand-binding domain modulation; NR3A LBD differential scanning fluorimetry, Tm shift; 0% = protein alone, 100% = glycine-bound protein; Tm shift relative to glycine control, % at 25 µM; actives 2.5% (n = 340,000);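 active = melting temperature shift of at least 10% of the positive control shift, at one fixed dose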
# MPTP block = permeability transition pore inhibition | isolated mouse mitochondria, Ca2+ swelling absorbance, 30 min | actives 1.4% (n = 360,000) | AID 602449 | inhibition, % at 10 µM;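 active = inhibition of 50% or more, scaled per plate between neutral and stimulator controls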;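 also: 0% = DMSO wells given calcium and 100% = 1 mM EGTA wells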
# SENP1 inh = blocks the human SENP1 SUMO protease catalytic domain | inhibition, % at 10 µM | recombinant SENP1 catalytic domain, CyPet-SUMO1-YPet FRET cleavage | actives 0.21% (n = 360,000);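 active = inhibition at least 30% at 10 µM, raw YFP signal under a set limit, fluorescence ratio 0.5 to 1.5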;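 also: 0% = enzyme with DMSO and 100% = no enzyme wells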
# Target sequence (Q9P0U3 419-644 limits assumed): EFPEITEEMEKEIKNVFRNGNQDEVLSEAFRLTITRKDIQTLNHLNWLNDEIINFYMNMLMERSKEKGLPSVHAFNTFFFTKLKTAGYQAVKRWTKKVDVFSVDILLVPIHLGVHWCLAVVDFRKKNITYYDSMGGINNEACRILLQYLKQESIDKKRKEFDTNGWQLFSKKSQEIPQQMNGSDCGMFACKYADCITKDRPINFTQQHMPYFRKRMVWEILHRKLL
#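 system = hSENP1 catalytic domain, recombinant | reagent = SFCypet-SUMO1-SFYpet substrate at 25 nM | doses = one dose per compound, 10 µM, 0.5% DMSO | incubation = enzyme reaction for 50 min at room temperature, dark | measured by = FRET, CFP and YFP emission | controls = no-enzyme low, enzyme-DMSO high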
# MPTP counter = membrane potential counter-screen of mitochondrial pore inhibitors; shares compounds with MPTP block; isolated mitochondria, Rhodamine 123 fluorescence; inhibition, % at 10 µM; actives 78% (n = 5,000); in the data active = inhibition above about 22%;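 also: 0% = DMSO vehicle and 100% = positive control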
# MPTP abs DR = dose response confirmation of mitochondrial permeability transition pore inhibitors. isolated mitochondria swelling, absorbance. AID 651561. IC50, µM. shares compounds with MPTP block. actives 58% (n = 780); in the data active = IC50 below about 20 µM
# MPTP counter DR = counter-screen for mitochondrial permeability transition pore inhibitors, dose response. shares compounds with MPTP block. isolated mitochondria counterscreen, fluorescence read-out. IC50, µM. actives 49% (n = 780). AID 651564; in the data active = IC50 below about 80 µM
# * marks the source's active call; other numbers are inactive results; i = inactive; · = not tested or not shown.
SMILES,EBI2 block,GRIN3A LBD mod,MPTP block,SENP1 inh,MPTP counter,others
Oc1ccc(C[C@H]2CNCCN2CCc2cc(C(F)(F)F)cc(C(F)(F)F)c2)cc1,-11.2,1.0,-0.5,-0.4,·,
N#Cc1ccc(Oc2cccc3cccnc23)c([N+](=O)[O-])c1,21.2,2.1,-0.7,-65.1,·,
Cc1ccc(-c2nsc(SCC(=O)Nc3ccc4c(c3)OCO4)n2)cc1,-8.2,6.4,95.5*,2.1,88.6*,
C#CCNC(=O)/C=C/c1ccc(C)cc1,3.0,-0.6,0.4,0.8,·,
CC(c1ccc2c(c1)OCO2)n1c(=S)[nH]c2ccccc2c1=O (stereo not drawn),2.5,-5.7,0.0,3.0,·,
CN(c1ccccc1)S(=O)(=O)c1ccc(NC(=O)CC(=O)c2ccccc2)cc1,6.4,15.9*,57.2*,-1.1,93.2*,
CC(=O)Nc1ccc(-c2nnc(SCC(=O)Nc3ccc4c(c3)oc3ccccc34)n2C)cc1,6.8,8.1,1.9,-3.7,·,
O=C(CN1CCOCC1)NNC(=S)Nc1ccc(Cl)cc1,4.7,-1.6,0.3,2.3,·,
CC(C)(C)[C@H]1C=C(C(=O)N2CCN(Cc3ccc4c(c3)OCO4)CC2)O[C@@H](OCc2ccc(CO)cc2)C1,13.9,3.0,-1.3,-1.9,·,
CCOc1ccc(CC(=O)Nc2ccc(NC(=O)c3ccco3)cc2)cc1OCC,-1.8,-15.5,0.2,0.7,·,
CCN(C(=O)c1cnc(NC(C)C)cc1C(F)(F)F)c1ccc(Cl)cc1Cl,14.0,1.1,6.4,1.2,·,
Cc1ccc(C(=O)Nc2nc(C(N)Cc3ccc(C(F)(F)F)cc3)cs2)cc1 (stereo not drawn),-7.9,·,0.8,-0.7,·,
CCOC(=O)C1=C(Nc2ccccc2)CC(C)(O)C(C(=O)OCC)C1c1ccc(Br)cc1 (stereo not drawn),12.0,-0.5,58.6*,0.1,-4.1,MPTP abs DR=>100;MPTP counter DR=>80
COc1ccc(NS(=O)(=O)c2cccc(NC(=O)CCS(=O)(=O)c3ccccc3)c2)cc1,-0.7,-15.4,55.4*,0.5,16.0,MPTP abs DR=>100;MPTP counter DR=57.4*
CCOC(=O)[C@@H]1[C@H]2COc3ccccc3[C@@H]2N2C(=O)N(c3cccc(Cl)c3)C(=O)[C@@]12C,12.8,5.3,88.2*,-1.9,100.2*,
COc1ccc(C(=O)Nc2ccc(Cc3ccncc3)cc2)cc1Br,-13.7,-11.1,4.7,1.2,·,
Cc1oc(-c2cc(Cl)cc(Cl)c2)cc1C(=O)NCCc1ccccc1,-2.9,-1.0,92.7*,0.9,78.5*,
O=C(N/N=C/c1ccc(OC(=O)c2ccco2)cc1)c1ccc[n+]([O-])c1,-4.2,1.7,-1.1,3.2,·,
CC(C)c1ccc(N(C(=O)CNC(=O)c2ccco2)C(C(=O)NC2CCCC2)c2cccnc2)cc1 (stereo not drawn),12.3,-1.2,-0.3,2.2,·,
Cc1nn(-c2ccccc2)c(Cl)c1/C=N/NC(=O)c1ccccc1NS(=O)(=O)c1cccs1,6.5,16.1*,88.2*,-0.5,66.0*,
CC(C)c1ccc(/C=N/NC(=O)CCNC(=O)c2ccccc2)cc1,37.0,-1.7,0.5,2.5,·,
Cc1ccc(NC(=O)C(C)N=C2NS(=O)(=O)c3ccccc32)cc1F (stereo not drawn),2.4,8.4,87.3*,2.3,87.5*,
Nc1nc(NC(=O)c2ccc(Cl)cc2)nn1-c1ccccc1,3.0,-1.0,80.7*,2.1,34.6*,
CC1CN(S(=O)(=O)c2ccc(NC(=O)c3cc(-c4ccccc4O)n[nH]3)cc2)CC(C)O1 (stereo not drawn),6.1,35.8*,79.4*,1.0,71.5*,
CCOc1cc(CNCCO)cc(Br)c1OCc1cccs1,1.2,1.4,93.0*,2.1,9.1,MPTP abs DR=4.06*;MPTP counter DR=22.7*
SMILES,EBI2 block,GRIN3A LBD mod,MPTP block,SENP1 inh,MPTP counter,others
O=C1C=C(NC(=O)Nc2ccc(Cl)c(Cl)c2)CCC1,4.9,4.7,91.3*,-4.2,97.9*,
c1ccc(COc2ccc(OCCCCN3CCCCC3)cc2)cc1,1.0,-0.4,74.1*,-0.9,-0.5,MPTP abs DR=6.71*;MPTP counter DR=19.4*
COc1cc([N+](=O)[O-])ccc1NC(=S)Nc1cc(C(=O)OC(C)C)cc(C(=O)OC(C)C)c1,0.6,11.9*,91.5*,-5.3,83.7*,
Cc1ccc(NC(=O)Nc2ccc(F)c(Cl)c2)cc1,20.2,31.6*,96.2*,3.0,88.1*,
O=C(O)c1ccccc1C(=O)Nc1cccc([N+](=O)[O-])c1,-15.5,-0.9,0.2,2.9,·,
Cc1ccccc1NC(=O)c1cc(C(=O)c2cc(Cl)ccc2O)cn(-c2ccccc2C)c1=O,8.5,13.6*,90.5*,-38.4,74.8*,
CCC1SC(=Nc2cccc(C)c2)NC1=O (stereo not drawn),-9.3,0.2,0.3,1.5,·,
CCCCNc1c(-c2cccc(-c3ccc(OC)cc3)c2)nc2ccc(C)cn12,-95.0,-42.0,56.2*,-89.3,76.8*,
CCCCOc1ccc(C(=O)Nc2ccc(N3CCN(C)CC3)cc2)cc1,7.6,-4.2,89.5*,2.7,-8.4,MPTP abs DR=i;MPTP counter DR=>80
CNC[C@@H](Cc1ccccc1)NC[C@@H](CC1CCCCC1)NCCCc1ccccc1,-26.7,-0.2,71.9*,-2.3,-17.4,
CCOC(=O)c1ccc(N2N=C(C)/C(=C/C=C/c3ccco3)C2=O)cc1,10.9,-1.2,5.7,0.4,·,
Cc1ccc(-n2ncc3c(SCc4cccnc4)ncnc32)c(C)c1,-2.4,0.0,87.7*,1.2,81.9*,
CC1=C/C(=C(\c2ccc(O)c(C)c2)c2ccccc2S(=O)(=O)O)C=CC1=O,3.6,0.4,0.4,7.6,·,
Cc1c(C(=O)N/N=C/c2ccc(Cl)cc2)[nH]c2ccc(Cl)cc12,-2.8,25.8*,96.0*,1.9,66.8*,
Cc1csc2c(N3CCN(C(=O)Nc4ccc(Cl)c(Cl)c4)CC3)ncnc12,19.6,8.8,88.0*,-0.7,79.6*,
COc1ccccc1C(O)(C(=O)N(NC(C)=O)c1ccccc1)c1ccccc1OC,-13.9,-3.0,-0.7,-0.1,·,
COc1cc(C(O)c2nc(-c3ccc(N(C)C)cc3)cs2)ccc1F (stereo not drawn),-16.8,·,63.9*,0.9,65.7*,
O=[N+]([O-])c1ccc(O)c(/C=N\N=C2c3ccccc3-c3ccccc32)c1,-4.2,14.3*,104.5*,58.1*,92.9*,
CC(C)(C)OC(=O)NCCCC[C@@H](C(=O)NCCCCCCCCCCC(=O)N1CCN(C(=O)OC(C)(C)C)CC1)n1cc(CCCC(=O)O)nn1,1.2,-0.8,-1.1,1.1,·,
CC(=O)Nc1cccc(NC(=O)Cc2cccs2)c1,3.6,-4.4,0.7,0.4,·,
Cc1ccc(C(OCC(O)CNC(CO)C(O)c2ccc([N+](=O)[O-])cc2)c2ccccc2)cc1 (stereo not drawn),1.4,-2.6,85.4*,1.6,-10.4,MPTP abs DR=17*;MPTP counter DR=62.1*
O=C(CSc1nncs1)NNC(=O)c1ccco1,-9.1,-3.0,0.2,2.8,·,
